The text below walks through data of ChEMBL document CHEMBL2203084, “Halogenated pentamethine cyanine dyes exhibiting high fidelity for G-quadruplex DNA” (Bioorg Med Chem, 2012).

The structures appear in SMILES notation. Active and inactive are the calls of the source. The rule behind the calls is not given here.

Assay type in all cases: nucleic-acid assay
The subject of test [1] is Nucleic Acid. The test is described as follows: Binding affinity to duplex DNA by two site-mode surface plasmon resonance analysis. A digest of the protocol: (§1)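 SPR: 5′-biotinylated DNA captured on a streptavidin chip (350–400 RU), with a blank reference cell. Ligand series from 1 nM to 1 µM injected at 25 µL/min for 5 min to steady state, then 5 min dissociation. Surface regenerated with 10 mM glycine pH 2.5. Steady-state RU was converted using predicted RUmax. Values are the mean of two experiments.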

Test [2] has as its system Nucleic Acid. The test can be described thus: Binding affinity to c-myc quadruplex DNA by two site-mode surface plasmon resonance analysis. A digest of the protocol:
as §1

Test [3] relates to Nucleic Acid. The test can be described thus: Binding affinity to Tel22 G-quadruplex DNA by two site-mode surface plasmon resonance analysis. The method, boiled down: as §1
Test [4] has as its system Nucleic Acid. The test can be described thus: Binding affinity to duplex DNA at 6:1 compound to DNA ratio by UV-spectrometer. The method, boiled down:
(§2)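 UV thermal denaturation in 1 cm quartz cuvettes; DNA at 2–3 µM single strand in HEPES buffer (50 mM KCl). Compound:DNA ratios 0:1 to 6:1. Absorbance followed versus temperature at 295 nm for Tel22 and 260 nm for the AATT hairpin duplex. ΔTm is the average of two independent trials, reproducible within 0.5 °C.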

For test [5], the system named is Nucleic Acid. The test is described as follows: Binding affinity to Tel22 G-quadruplex DNA at 6:1 compound to DNA ratio by UV-spectrometer. A digest of the protocol: as §2
The subject of test [6] is Nucleic Acid. The test is described as follows: Binding affinity to Tel22 G-quadruplex DNA at 4:1 compound to DNA ratio by UV-spectrometer. A digest of the protocol:
as §2

The test system of test [7] is Nucleic Acid. The test can be described thus: Binding affinity to Tel22 G-quadruplex DNA at 2:1 compound to DNA ratio by UV-spectrometer. The method, boiled down: as §2
Test [8] deals with Nucleic Acid. The test is described as follows: Binding affinity to c-myc quadruplex DNA by mass spectrometry. The method, boiled down: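 ESI-MS: c-myc DNA dialyzed against 50 mM ammonium acetate pH 7.2. Samples of 25–30 µM DNA with ligand at 0:1 to 4:1 molar ratios, infused directly at 5 µL/min. Capillary 2200 V, cone 30 V, desolvation 70 °C, source 100 °C. Spectra were collected for 10 min, with the last 2 min analyzed.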

Test [9] deals with Nucleic Acid. The test is described as follows: Binding affinity to c-myc quadruplex DNA by isothermal titration calorimetry. The method, boiled down: (§3)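 ITC: ligand at 200 µM in Tris/K+ buffer injected into DNA at 20 µM in the same buffer, every 300 s, 29 injections. Heats of dilution were measured by injection into buffer and subtracted. The first injection was discarded. ΔH was from a single-site fit of heat per mole against molar ratio.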

Test [10] concerns Nucleic Acid. The test is described as follows: Binding affinity to Tel22 G-quadruplex DNA by isothermal titration calorimetry. The method, boiled down:
as §3

The test system of test [11] is Nucleic Acid. The test can be described thus: Binding affinity to duplex DNA by isothermal titration calorimetry. The method, boiled down: as §3
The subject of test [12] is Nucleic Acid. The test is described as follows: Binding affinity to c-myc quadruplex DNA by circular dichroism analysis. The method, boiled down:
(§4)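 CD spectra were recorded at 25 °C in 50 mM KCl with 4 µM single-strand quadruplex, 1 cm quartz cuvette, scan 50 nm/min, response 1 s. Ligand was titrated at increasing ligand:quadruplex ratios, and induced CD in the ligand absorbance region was assessed qualitatively.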

Test [13] deals with Nucleic Acid. The test can be described thus: Binding affinity to Tel22 G-quadruplex DNA at 3:1 compound to DNA ratio by circular dichroism analysis. The method, boiled down: as §4

Regarding `CC1(C)C(/C=C/C(Cl)=C/C=C2/N(CCC[N+](C)(C)C)c3ccc(Cl)cc3C2(C)C)=[N+](CCC[N+](C)(C)C)c2ccc(Cl)cc21`, the outcome in the test on Nucleic Acid [1] was inactive. The results for the Kb in the test on Nucleic Acid [2] and in the test on Nucleic Acid [3] were 0.23 ×10⁶ /M and 0.08 ×10⁶ /M, respectively. Also, the ΔTm came to 2.3 °C with Nucleic Acid [4], 19 °C in the test on Nucleic Acid [5], 15 °C in the test on Nucleic Acid [6] and 7 °C in the test with Nucleic Acid [7].

Take `CC1(C)C(/C=C/C(Br)=C/C=C2/N(CCC[N+](C)(C)C)c3ccc(Cl)cc3C2(C)C)=[N+](CCC[N+](C)(C)C)c2ccc(Cl)cc21`: the outcome in the test on Nucleic Acid [1] was inactive. Moreover, the Kb in the test on Nucleic Acid [2] stood at 0.25 ×10⁶ /M; in the test on Nucleic Acid [3] it was 0.13 ×10⁶ /M. Also, the ΔTm in the test on Nucleic Acid [4] is 1.8 °C; in the test with Nucleic Acid [5], 20 °C; with Nucleic Acid [6], 17 °C; with Nucleic Acid [7], 8 °C.

In the case of `CC1(C)C(/C=C/C(Br)=C/C=C2/N(CCC[N+](C)(C)C)c3ccccc3C2(C)C)=[N+](CCC[N+](C)(C)C)c2ccccc21`, the outcome with Nucleic Acid [8], in the test on Nucleic Acid [9] and in the test on Nucleic Acid [10] was Active. Also, the outcome in the test on Nucleic Acid [11] and in the test on Nucleic Acid [1] was inactive. In addition, the values for the Kb with Nucleic Acid [2] and with Nucleic Acid [3] were 0.07 ×10⁶ /M and 0.74 ×10⁶ /M, respectively. For the same molecule, the ΔTm with Nucleic Acid [4] amounted to 0.1 °C; in the test on Nucleic Acid [5], 15.6 °C; in the test on Nucleic Acid [6], 11.6 °C; in the test on Nucleic Acid [7] it was 4.6 °C.

Take `CC1(C)C(/C=C/C(Cl)=C/C=C2/N(CCC[N+](C)(C)C)c3ccc(Br)cc3C2(C)C)=[N+](CCC[N+](C)(C)C)c2ccc(Br)cc21`: the result in the test with Nucleic Acid [1] was inactive. Besides, the figures for the Kb with Nucleic Acid [2] and with Nucleic Acid [3] were 0.2 ×10⁶ /M and 0.05 ×10⁶ /M, respectively. Further, the ΔTm in the test with Nucleic Acid [4] was 2.5 °C; in the test with Nucleic Acid [5] it was 21 °C; with Nucleic Acid [6], 16 °C; with Nucleic Acid [7], 9 °C.

Regarding `CC1(C)C(/C=C/C(Br)=C/C=C2/N(CCC[N+](C)(C)C)c3ccc(Br)cc3C2(C)C)=[N+](CCC[N+](C)(C)C)c2ccc(Br)cc21`, the outcome in the test with Nucleic Acid [11] and with Nucleic Acid [1] was inactive. Besides, the Kb turned out to be 2 ×10⁶ /M in the test on Nucleic Acid [2] and 0.06 ×10⁶ /M with Nucleic Acid [3]. Further, the result in the test on Nucleic Acid [12] and with Nucleic Acid [13] was Active. Further, the ΔTm in the test on Nucleic Acid [4] is 1.2 °C; in the test on Nucleic Acid [5], 20.3 °C; with Nucleic Acid [6], 16.2 °C; in the test with Nucleic Acid [7], 8 °C.

`CC1(C)C(/C=C/C(Cl)=C/C=C2/N(CCC[N+](C)(C)C)c3ccccc3C2(C)C)=[N+](CCC[N+](C)(C)C)c2ccccc21`: the result in the test with Nucleic Acid [1] was inactive. Moreover, the Kb turned out to be 0.6 ×10⁶ /M with Nucleic Acid [2] and 0.08 ×10⁶ /M with Nucleic Acid [3]. In addition, the ΔTm in the test with Nucleic Acid [4] turned out to be 2.8 °C; in the test with Nucleic Acid [5] it was 13.2 °C; in the test with Nucleic Acid [6], 12.2 °C; in the test on Nucleic Acid [7] it was 4.6 °C.

With `CC1(C)C(/C=C/C=C/C=C2/N(CCC[N+](C)(C)C)c3ccccc3C2(C)C)=[N+](CCC[N+](C)(C)C)c2ccccc21`, the result in the test with Nucleic Acid [8], in the test with Nucleic Acid [12] and in the test with Nucleic Acid [13] was Active. For the same molecule, in the test with Nucleic Acid [1], the result was inactive. The Kb in the test on Nucleic Acid [2] is 0.07 ×10⁶ /M; in the test with Nucleic Acid [3] it was 0.17 ×10⁶ /M. Also, the ΔTm with Nucleic Acid [4] was 0 °C; in the test on Nucleic Acid [5], 8.7 °C; in the test with Nucleic Acid [6] it was 4.6 °C; in the test with Nucleic Acid [7] it was 2.1 °C.

With `CC1(C)C(/C=C/C=C/C=C2/N(CCC[N+](C)(C)C)c3ccc(Br)cc3C2(C)C)=[N+](CCC[N+](C)(C)C)c2ccc(Br)cc21`, the result in the test with Nucleic Acid [11] and in the test with Nucleic Acid [1] was inactive. The figures for the Kb with Nucleic Acid [2] and with Nucleic Acid [3] were 3.6 ×10⁶ /M and 0.59 ×10⁶ /M, respectively. Further, the result in the test with Nucleic Acid [12] and in the test with Nucleic Acid [13] was Active. For the same molecule, the ΔTm with Nucleic Acid [4] was 1.1 °C; with Nucleic Acid [6], 15.6 °C; in the test on Nucleic Acid [7], 2.5 °C.

Turning to `CC1(C)C(/C=C/C=C/C=C2/N(CCC[N+](C)(C)C)c3ccc(Cl)cc3C2(C)C)=[N+](CCC[N+](C)(C)C)c2ccc(Cl)cc21`, the result with Nucleic Acid [1] was inactive. Besides, the Kb entry in the test on Nucleic Acid [2] and in the test on Nucleic Acid [3] was “inactive” each time. Moreover, the ΔTm with Nucleic Acid [4] stood at 0.5 °C; in the test on Nucleic Acid [5] it was 13.2 °C; in the test on Nucleic Acid [6], 8.9 °C; in the test on Nucleic Acid [7], 3.1 °C.
